Measurements published in ChEMBL document CHEMBL4011627, “Hepatitis C Virus NS3/4A Protease Inhibitors Incorporating Flexible P2 Quinoxalines Target Drug Resistant Viral Variants” (J Med Chem, 2017).

Tests used:
[1] = Inhibition of HCV genotype 1a NS3/4A protease using Ac-DE-Dap(QXL 520)-EE-Abu-psi-[COO]AS-C(5-FAMsp)-NH2 as substrate preincubated for 1 hr followed by substrate addition; design: species or system Hepatitis C virus subtype 1a
Procedure, shortened: (§1)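 Protease domain at 2 nM preincubated 1 h at room temperature with inhibitor titrations (at least 12 concentrations) in 50 mM Tris, 5% glycerol, 10 mM DTT, 0.6 mM LDAO, 4% DMSO. Reaction started with fluorogenic substrate (200 nM final) and followed kinetically (ex 485/em 530 nm). Three independent data sets, fit globally to the Morrison equation for Ki.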

[2] = molecular target: Hepatitis C virus serine protease, NS3/NS4A (Hepatitis C virus, UniProt A3EZI9+D2K2A8, D168A); assay: Inhibition of HCV genotype 1a NS3/4A protease D168A mutant using Ac-DE-Dap(QXL 520)-EE-Abu-psi-[COO]AS-C(5-FAMsp)-NH2 as substrate preincubated for 1 hr followed by substrate addition; design: species or system Hepatitis C virus subtype 1a
Procedure, shortened: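 NS3/4A protease domain at 2 nM pre-incubated 1 h at room temperature with increasing inhibitor (at least 12 concentrations) in 50 mM Tris, 5% glycerol, 10 mM DTT, 0.6 mM LDAO, 4% DMSO. Reaction started with FRET substrate (final 200 nM), monitored kinetically (ex 485/em 530 nm). Three independent data sets; global Morrison fit for Ki.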

Hepatitis C virus [3] = assay: Antiviral activity against HCV genotype 1b Con1 harboring HCV genotype 1a H77 NS3 infected in human HuH7 cells assessed as inhibition of viral replication after 96 hrs by luciferase reporter gene assay; type: functional, cell-based, Hepacivirus hominis; details: genotype 1b Con1, Huh-7, 96 h
Hepatitis C virus [4] = assay: Antiviral activity against HCV genotype 1b Con1 harboring HCV genotype 1a H77 NS3 R155K mutant infected in human HuH7 cells assessed as inhibition of viral replication after 96 hrs by luciferase reporter gene assay; type: functional, cell-based, Hepacivirus hominis; details: genotype 1b Con1, Huh-7, 96 h
Hepatitis C virus [5] = assay: Antiviral activity against HCV genotype 1b Con1 harboring HCV genotype 1a H77 NS3 A156T mutant infected in human HuH7 cells assessed as inhibition of viral replication after 96 hrs by luciferase reporter gene assay; type: functional, cell-based, Hepacivirus hominis; details: genotype 1b Con1, Huh-7, 96 h
Hepatitis C virus [6] = assay: Antiviral activity against HCV genotype 1b Con1 harboring HCV genotype 1a H77 NS3 D168A mutant infected in human HuH7 cells assessed as inhibition of viral replication after 96 hrs by luciferase reporter gene assay; type: functional, cell-based, Hepacivirus hominis; details: genotype 1b Con1, Huh-7, 96 h
Hepatitis C virus [7] = assay: Antiviral activity against HCV genotype 1b Con1 harboring HCV genotype 1a H77 NS3 D168V mutant infected in human HuH7 cells assessed as inhibition of viral replication after 96 hrs by luciferase reporter gene assay; type: functional, cell-based, Hepacivirus hominis; details: genotype 1b Con1, Huh-7, 96 h
[8] = Inhibition of HCV genotype 3a NS3/4A protease using Ac-DE-Dap(QXL520)-EE-Abu-psi-[COO]AS-C(5-FAMsp)-NH2 as substrate preincubated for 1 hr followed by substrate addition; design: species or system Hepatitis C virus subtype 3a; procedure, shortened: as §1

| SMILES | Ki [1] | Ki [2] | EC50 (Hepatitis C virus [3]) | EC50 (Hepatitis C virus [4]) | EC50 (Hepatitis C virus [5]) | EC50 (Hepatitis C virus [6]) | EC50 (Hepatitis C virus [7]) | Ki [8] |
| --- | --- | --- | --- | --- | --- | --- | --- | --- |
| COc1ccc2nc(C(C)C)c(O[C@@H]3C[C@H]4C(=O)N[C@]5(C(=O)NS(=O)(=O)C6(C)CC6)C[C@H]5/C=C\CCCCC[C@H](NC(=O)OC5CCCC5)C(=O)N4C3)nc2c1 | 1.34 nM | 156 nM | 0.59 nM | 6.83 nM | 27.6 nM | 7.91 nM | 18.2 nM | – |
| COc1ccc2nc(C)c(O[C@@H]3C[C@H]4C(=O)N[C@]5(C(=O)NS(=O)(=O)C6CC6)C[C@H]5/C=C\CCCCC[C@H](NC(=O)OC5CCCC5)C(=O)N4C3)nc2c1 | 0.93 nM | 31.9 nM | 0.11 nM | 0.89 nM | 2.88 nM | 2.63 nM | 4.32 nM | 147 nM |
| COc1ccc2nc(C(C)C)c(O[C@@H]3C[C@H]4C(=O)N[C@]5(C(=O)NS(=O)(=O)C6(C)CC6)C[C@H]5/C=C\CCCCC[C@H](NC(=O)OC(C)(C)C)C(=O)N4C3)nc2c1 | 0.58 nM | 211 nM | 1.86 nM | 4.14 nM | 21.2 nM | 11.9 nM | 18.1 nM | – |
| COc1ccc2nc(C(F)(F)F)c(O[C@@H]3C[C@H]4C(=O)N[C@]5(C(=O)NS(=O)(=O)C6(C)CC6)C[C@H]5/C=C\CCCCC[C@H](NC(=O)OC5CCCC5)C(=O)N4C3)nc2c1 | 8.14 nM | 110 nM | 4.04 nM | 6.9 nM | 75.9 nM | 8.46 nM | 11.4 nM | 433 nM |
| CCc1nc2ccc(OC)cc2nc1O[C@@H]1C[C@H]2C(=O)N[C@]3(C(=O)NS(=O)(=O)C4CC4)C[C@H]3/C=C\CCCCC[C@H](NC(=O)OC3CCCC3)C(=O)N2C1 | 1.24 nM | 52.3 nM | 0.14 nM | 2.08 nM | 11.8 nM | 3.6 nM | 11.9 nM | 211 nM |
| COc1ccc2nc(Cl)c(O[C@@H]3C[C@H]4C(=O)N[C@]5(C(=O)NS(=O)(=O)C6(C)CC6)C[C@H]5/C=C\CCCCC[C@H](NC(=O)OC(C)(C)C)C(=O)N4C3)nc2c1 | 1.11 nM | 77.7 nM | 0.18 nM | 0.4 nM | 8.86 nM | 1.07 nM | 0.49 nM | 53.6 nM |
| CCc1nc2ccc(OC)cc2nc1O[C@@H]1C[C@H]2C(=O)N[C@]3(C(=O)NS(=O)(=O)C4(C)CC4)C[C@H]3/C=C\CCCCC[C@H](NC(=O)OC(C)(C)C)C(=O)N2C1 | 1.82 nM | 55.2 nM | 0.43 nM | 1.8 nM | 4.52 nM | 4.97 nM | 6.42 nM | 171 nM |
| COc1ccc2nc(C)c(O[C@@H]3C[C@H]4C(=O)N[C@]5(C(=O)NS(=O)(=O)C6CC6)C[C@H]5/C=C\CCCCC[C@H](NC(=O)OC(C)(C)C)C(=O)N4C3)nc2c1 | 3.4 nM | 50.9 nM | 0.39 nM | 1.17 nM | 5.95 nM | 4.24 nM | 3.17 nM | 152 nM |
| COc1ccc2nc(Cl)c(O[C@@H]3C[C@H]4C(=O)N[C@]5(C(=O)NS(=O)(=O)C6CC6)C[C@H]5/C=C\CCCCC[C@H](NC(=O)OC5CCCC5)C(=O)N4C3)nc2c1 | 0.49 nM | 30.6 nM | 0.15 nM | 0.59 nM | 3.55 nM | 1.32 nM | 1.55 nM | 85.6 nM |
| CCc1nc2ccc(OC)cc2nc1O[C@@H]1C[C@H]2C(=O)N[C@]3(C(=O)NS(=O)(=O)C4(C)CC4)C[C@H]3/C=C\CCCCC[C@H](NC(=O)OC3CCCC3)C(=O)N2C1 | 1.37 nM | 55.2 nM | 0.16 nM | 2.07 nM | 10.6 nM | 3.45 nM | 7.08 nM | 186 nM |
| COc1ccc2nc(C(C)C)c(O[C@@H]3C[C@H]4C(=O)N[C@]5(C(=O)NS(=O)(=O)C6CC6)C[C@H]5/C=C\CCCCC[C@H](NC(=O)OC5CCCC5)C(=O)N4C3)nc2c1 | 1.44 nM | 161 nM | 0.48 nM | 7.63 nM | 32.1 nM | 7.96 nM | 30.1 nM | – |
| COc1ccc2nc(C(F)(F)F)c(O[C@@H]3C[C@H]4C(=O)N[C@]5(C(=O)NS(=O)(=O)C6CC6)C[C@H]5/C=C\CCCCC[C@H](NC(=O)OC(C)(C)C)C(=O)N4C3)nc2c1 | 13.3 nM | 157 nM | 1.98 nM | 3.45 nM | 36.2 nM | 16.8 nM | 17.1 nM | 344 nM |
| CCc1nc2ccccc2nc1O[C@@H]1C[C@H]2C(=O)N[C@]3(C(=O)NS(=O)(=O)C4CC4)C[C@H]3/C=C\CCCCC[C@H](NC(=O)OC3CCCC3)C(=O)N2C1 | 1.99 nM | 107 nM | 0.24 nM | 4.28 nM | 24.6 nM | 7.5 nM | 19.3 nM | – |
| CCc1nc2ccccc2nc1O[C@@H]1C[C@H]2C(=O)N[C@]3(C(=O)NS(=O)(=O)C4CC4)C[C@H]3/C=C\CCCCC[C@H](NC(=O)OC(C)(C)C)C(=O)N2C1 | 7.18 nM | 190 nM | 0.46 nM | 1.81 nM | 10.6 nM | 8.55 nM | 14 nM | – |
| COc1ccc2nc(C)c(O[C@@H]3C[C@H]4C(=O)N[C@]5(C(=O)NS(=O)(=O)C6(C)CC6)C[C@H]5/C=C\CCCCC[C@H](NC(=O)OC(C)(C)C)C(=O)N4C3)nc2c1 | 3.6 nM | 52 nM | 0.3 nM | 0.8 nM | 1.57 nM | 2.37 nM | 1.6 nM | 119 nM |
| COc1ccc2nc(C(C)C)c(O[C@@H]3C[C@H]4C(=O)N[C@]5(C(=O)NS(=O)(=O)C6CC6)C[C@H]5/C=C\CCCCC[C@H](NC(=O)OC(C)(C)C)C(=O)N4C3)nc2c1 | 4.27 nM | 239 nM | 1.43 nM | 5.02 nM | 25.7 nM | 15.3 nM | 23.7 nM | – |
| COc1ccc2nc(C(F)(F)F)c(O[C@@H]3C[C@H]4C(=O)N[C@]5(C(=O)NS(=O)(=O)C6(C)CC6)C[C@H]5/C=C\CCCCC[C@H](NC(=O)OC(C)(C)C)C(=O)N4C3)nc2c1 | 5.77 nM | 118 nM | 1.52 nM | 2.3 nM | 20.5 nM | 8.64 nM | 8.31 nM | 231 nM |
| COc1ccc2nc(C)c(O[C@@H]3C[C@H]4C(=O)N[C@]5(C(=O)NS(=O)(=O)C6(C)CC6)C[C@H]5/C=C\CCCCC[C@H](NC(=O)OC5CCCC5)C(=O)N4C3)nc2c1 | 1.13 nM | 36.3 nM | 0.13 nM | 1.09 nM | 3.99 nM | 2.16 nM | – | 121 nM |
| CCc1nc2ccc(OC)cc2nc1O[C@@H]1C[C@H]2C(=O)N[C@]3(C(=O)NS(=O)(=O)C4CC4)C[C@H]3/C=C\CCCCC[C@H](NC(=O)OC(C)(C)C)C(=O)N2C1 | 3.29 nM | 82.4 nM | 0.33 nM | 1.75 nM | 9.65 nM | 6.31 nM | 9.1 nM | 204 nM |
| COc1ccc2nc(Cl)c(O[C@@H]3C[C@H]4C(=O)N[C@]5(C(=O)NS(=O)(=O)C6CC6)C[C@H]5/C=C\CCCCC[C@H](NC(=O)OC(C)(C)C)C(=O)N4C3)nc2c1 | 1.07 nM | 39.8 nM | 0.16 nM | 0.44 nM | 16.2 nM | 1.42 nM | 0.73 nM | 67.5 nM |
| COc1ccc2nc(Cl)c(O[C@@H]3C[C@H]4C(=O)N[C@]5(C(=O)NS(=O)(=O)C6(C)CC6)C[C@H]5/C=C\CCCCC[C@H](NC(=O)OC5CCCC5)C(=O)N4C3)nc2c1 | 0.44 nM | 25.7 nM | 0.15 nM | 0.56 nM | 4.32 nM | 0.97 nM | 1.09 nM | 61 nM |
| COc1ccc2nc(C(F)(F)F)c(O[C@@H]3C[C@H]4C(=O)N[C@]5(C(=O)NS(=O)(=O)C6CC6)C[C@H]5/C=C\CCCCC[C@H](NC(=O)OC5CCCC5)C(=O)N4C3)nc2c1 | 7.55 nM | 115 nM | 4.86 nM | 7.97 nM | 117 nM | 15.1 nM | 24 nM | 757 nM |
